# TCR CD3 inh: human TCR-CD3 binding inhibition; inhibition, % at 9.4 µM; TAMRA-labeled TCR probe fluorescence, biochemical; 360,000 tested, 0.37% active; in the data active = inhibition above about 19%;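 also: recombinant mutant TCR 2C K166C tagged with TAMRA read by polarization; 0% = receptor in buffer alone and 100% = receptor with positive control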
# PRMT1 inh: inhibitors of human PRMT1. 370,000 tested, 1.3% active. inhibition, % at 2.79 µM. recombinant PRMT1, activity-based probe fluorescence polarization. Q99873;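 active = inhibition above about 21% made by adding two undisclosed values, limit read from the data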
# ATG4B inhibitor: ATG4B (human) cysteine protease inhibition | Q9Y4P1 | ATG4B cleavage of LC3-PLA2, NBD-HPC fluorescence, 1 h | inhibition, % at 8.33 µM | 340,000 tested, 0.51% active; in the data active = inhibition above about 40%
# HTRA1 inh: inhibitors of human serine peptidase HTRA1; AID 504803; inhibition, % at 5.96 µM; Q92743; 340,000 tested, 0.5% active; recombinant HTRA1, FP-rhodamine activity-based probe, fluorescence polarization; in the data active = inhibition above about 36%;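 also: 0% = enzyme with DMSO and 100% = wells lacking enzyme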
# SIAE primary: inhibitors of human sialic acid acetylesterase SIAE. AID 1053197. SIAE FP-Rh probe binding, fluorescence polarization. 370,000 tested, 0.69% active. inhibition, % at 9.66 µM;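 active = inhibition above a cutoff: mean of compounds within the control limits plus 3 SD of those, cut at about 17% in these data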;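 also: 0% = plate median of compound wells and 100% = probe without SIAE protein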
# ABHD4 inh: ABHD4 (mouse) inhibition, primary FP screen; Q8VD66; purified mABHD4, FP-Rh probe fluorescence polarization; inhibition, % at 8.92 µM; 370,000 tested, 0.54% active; AID 720543;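 active = inhibition exceeding the mean over every tested compound plus 3 SD, cut at about 30% in these data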;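 also: 0% = plate median of compound wells and 100% = S159A mutant with DMSO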
# Target sequence (Q8VD66 whole entry, looked up): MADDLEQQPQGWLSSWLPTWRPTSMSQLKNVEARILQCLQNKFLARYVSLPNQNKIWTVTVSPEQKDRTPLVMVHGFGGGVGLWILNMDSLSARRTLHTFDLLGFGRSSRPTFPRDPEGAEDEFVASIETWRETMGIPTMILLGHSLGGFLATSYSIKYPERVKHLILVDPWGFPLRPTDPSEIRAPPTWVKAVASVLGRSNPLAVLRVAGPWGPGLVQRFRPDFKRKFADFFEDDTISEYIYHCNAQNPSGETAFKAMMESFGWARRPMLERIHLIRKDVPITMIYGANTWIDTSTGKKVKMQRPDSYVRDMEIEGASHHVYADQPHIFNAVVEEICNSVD
#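 system = mouse ABHD4 enzyme, wild type | medium = HEPES pH 7.0, NaCl, Pluronic buffer | also added = FP-Rh probe | incubation = Enzyme–compound pre-incubation 45 min, then probe 60 min, both 25 °C | technique = fluorescence polarization, excitation 525 nm, emission 598 nm, BODIPY TMR filters | controls = S159A mutant high control, sample median low control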
# ATG4B confirm: confirmation of human ATG4B inhibitors | 320 tested, 92% active | ATG4B protease fluorescent substrate cleavage assay | AID 504757 | shares compounds with ATG4B inhibitor | inhibition, % at 8.33 µM; in the data active = inhibition above about 39%
# PLA2 ctr: PLA2 (human) inhibition in ATG4B counter-screen; shares compounds with ATG4B inhibitor; purified PLA2, NBD-C6-HPC fluorescence, 45 min; inhibition, % at 8.33 µM; 1,600 tested, 66% active; in the data active = inhibition above about 50%
# Target sequence (P04054 whole entry, looked up): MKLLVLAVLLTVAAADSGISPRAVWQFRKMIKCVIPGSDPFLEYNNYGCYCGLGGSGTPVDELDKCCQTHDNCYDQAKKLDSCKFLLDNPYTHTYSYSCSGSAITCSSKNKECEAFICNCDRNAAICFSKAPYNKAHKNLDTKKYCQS
# An asterisk follows results filed as active; . = no result shown. Only some compounds are listed: those with a hit (about 2.9% of all), similar ones and a draw of the others.
SMILES,TCR CD3 inh,PRMT1 inh,ATG4B inhibitor,HTRA1 inh,SIAE primary,ABHD4 inh,PLA2 ctr,others
CCc1nc(N2CCCCC2C)c2oc3ccccc3c2n1 (centres undefined),-5,4,45*,-18,5,-10,56*,
CCOc1ccc(OCC)c(NC(=O)CN2CCC(NC(=O)c3cccc(F)c3)CC2)c1,3,-2,79*,-13,0,-3,76*,
Cc1ccccc1CS(=O)(=O)Cc1ccc(C(=O)Nc2cccc(C)c2C)o1,.,-6,.,.,-5,-1,.,
Nc1ccccc1SC(CC(=O)c1ccccc1)c1ccccc1 (centres undefined),.,.,.,-8,.,.,.,
CCN(CC)c1ccc(C(=O)NN)cc1,-1,-2,-8,-8,4,1,.,
COc1cc(NS(=O)(=O)c2ccc(Nc3nc(-c4cccc([N+](=O)[O-])c4)cs3)cc2)nc(OC)n1,-4,3,45*,-66,9,-1,43,ATG4B confirm=78*
C=C1C(=O)[C@@]23[C@H](O)C[C@@H]4C(C)(C)CC[C@H](O)[C@@]4(C)[C@@H]2CC[C@@H]1[C@H]3O,-10,7,9,1,-2,-11,.,
COc1cccc(C=NNC(=O)c2ccncc2)c1O,-1,-1,-6,6,0,8,.,
O=C(CC1S/C(=N/N=C/c2cccs2)NC1=O)Nc1ccc(Cl)c(Cl)c1 (centres undefined),-4,-1,61*,3,1,2,12,ATG4B confirm=59*
O=C(NNC(=O)c1ccc2c(=O)n3c(nc2c1)CCC3)c1ccc(Cl)cc1,4,-2,3,1,3,-4,.,
Cc1c(Cl)cccc1NC(=S)NCc1ccccc1,6,1,54*,-5,3,-4,70*,
Cc1c(Cl)c([N+](=O)[O-])nn1CCCC(=O)Nc1cccc(Cl)c1Cl,-1,2,60*,-8,-5,0,67*,
CCOc1ccc(C(=O)Nc2ccccc2-c2ccccc2)cc1Cl,4,-2,45*,-26,-8,-1,48,
CC(/C=C1\SC(=S)N(CCCC(=O)Nc2ccc(C(=O)O)cc2)C1=O)=C\c1ccccc1,10,-2,65*,-100,-71,-115,28,ATG4B confirm=41*
COc1ccc(N2CCN(CCCNC(=O)Cn3c(=O)c4cccn4c4c(C)ccnc43)CC2)cc1,.,-7,.,.,3,5,.,
CCc1ccccc1NC(=O)c1ccc(NCCc2ccccc2)c([N+](=O)[O-])c1,7,-2,42*,-4,-4,7,35,
O=C(O)COc1ccccc1C=NNc1ccc([N+](=O)[O-])cc1S(=O)(=O)Nc1ccc(Cl)cc1,-2,13,44*,-45,-12,5,43,ATG4B confirm=64*
CCN(c1ccc(OC)cc1)S(=O)(=O)N1CCCC(C(=O)NCc2ccccc2Br)C1 (centres undefined),-1,-1,57*,-17,-3,-3,58*,
O=C(N[C@H](Cc1ccc(Cl)cc1)C(=O)O)OCC1c2ccccc2-c2ccccc21,-1,0,78*,-10,-5,-2,86*,
CCN(Cc1ccc2c(c1)OCO2)C(=O)CSc1nc(C)nc2sc(C)c(C)c12,-1,-4,58*,-5,-1,1,75*,
O=C1CN(C(=O)CSc2ccccn2)c2ccccc2N1,2,-3,-5,4,9,5,.,
CN1C(=O)C(N=Nc2ccccc2C(=O)O)N(C)C1=S (centres undefined),2,2,41*,5,-5,0,40,ATG4B confirm=70*
CN1C(=O)c2cccc3c(S(N)(=O)=O)ccc1c23,-3,1,1,-1,-3,-3,.,
COc1ccc(-c2csc(NC(=O)c3ccccc3F)n2)cc1,-1,-4,24,-27,-2,-17,.,
CCCC1CCC2(CC1)CCC2OC(=S)Nc1cccc(I)c1 (centres undefined),.,-5,.,.,-2,-15,.,
SMILES,TCR CD3 inh,PRMT1 inh,ATG4B inhibitor,HTRA1 inh,SIAE primary,ABHD4 inh,PLA2 ctr,others
O=C(O)c1cccc2c(-c3ccccc3)c(-c3ccccc3)[nH]c12,3,1,69*,-19,-1,16,75*,
COC(=O)[C@]12C[C@H](CC(=O)N3CCN(C(=O)C4CC4)CC3)C(=O)N(CCc3ccc(OC)c(OC)c3)C1=C[C@H](C(C)C)O[C@@H]2C1CC1,.,0,.,.,2,1,.,
CCc1nc(N2CCCC(C)C2)c2oc3ccccc3c2n1 (centres undefined),-2,-1,43*,-23,-3,-6,52*,
Cc1ccc2cc3cc(C(=O)N4CC(C)CC(C)C4)oc3nc2c1 (centres undefined),1,-3,45*,-41,-6,4,57*,
Cc1c(Cl)cccc1NC(=O)COC(=O)CCc1nc2ccccc2n1-c1ccccc1,-3,-2,50*,-6,12,-3,53*,
N#Cc1c(/N=C/c2cccs2)sc2c1CCCCC2,-1,6,11,-1,4,4,.,
CCCc1nc(SCC(=O)N2c3ccccc3CC2C)c2c(C)c(C)sc2n1 (centres undefined),5,-2,69*,-4,1,-1,81*,
CCCC1=NN2C(=N)/C(=C\c3cc(C)n(-c4cc(C)cc(C)c4)c3C)C(=O)N=C2S1,4,2,58*,-20,-13,-11,55*,
NC(=O)C1CCN(c2ccnc(Cl)n2)CC1,.,1,.,.,-4,3,.,
CCC[C@H]1[C@@H](OC(=O)NCc2ccc(C)cc2)CC[C@@]23CCCN2C(=O)CCC[C@@H]13,.,-1,.,.,0,2,.,
O=c1cc(-c2ccccc2Cl)oc2c(NS(=O)(=O)c3ccccc3OC(F)(F)F)ccc(O)c12,2,-1,43*,-27,-17,4,78*,
N=C1/C(=C\c2ccc(OC(=O)c3ccccc3Cl)cc2)C(=O)N=C2SC(N3CCOCC3)=NN12,1,3,58*,-16,-1,9,52*,
O=C(Nc1ccc2nc(-c3cccs3)c(-c3cccs3)nc2c1)NC1CC1,6,-1,72*,-38,-38,-20,81*,
CCOC(=O)c1csc(NC(=O)C2CCCN(S(=O)(=O)c3cc(OC)ccc3OC)C2)n1 (centres undefined),.,3,.,.,3,-9,.,
COc1cccc(CNC(=O)c2ccc(S(=O)(=O)N3CCOCC3)cc2)c1,0,0,-7,-3,6,-3,.,
COc1ccc(-c2ccc(C#N)c(SCC(=O)Nc3sc4c(c3C#N)CCC4)n2)cc1OC,1,0,73*,-3,9,1,-4,ATG4B confirm=84*
Cc1n[nH]c(=O)c2c(NC(=O)CSc3nc4ccccc4c(=O)n3-c3ccc(OC(F)F)cc3)oc(C)c12,4,2,41*,-2,8,-2,75*,
